What follows are molecules tested on E. coli BW25113 ΔtolC growth inhibition, OD615 (assay: growth inhibitors of E. coli tolC mutant, dose response, strain BW25113 ΔtolC::kan (AID 617)).
In short: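 Test system: E. coli BW25113 ΔtolC::kan bacteria / Buffer or medium: kanamycin-containing LB broth, 50 µg/mL / Compound: serial dilution series of compound / Incubation: bacterial growth with compound for 20 h, 37 °C / Measured by: OD615 / Read-out basis: growth-inhibition IC50 from four-parameter logistic curve, bounds set to 0% and 100%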

Q: For `O=C(CCCSc1nc(-c2ccco2)cc(C(F)(F)F)n1)Nc1ccc2c(c1)OCO2`, which IC50 is on record?
A: Its IC50 is 4.61 µM.

Q: Which IC50 does the source give for `COC(=O)c1sccc1NC(=O)c1cc2c(s1)CCCC2` here?
A: Its IC50 is 4.95 µM.

Q: For `Cc1nc2nc(COc3ccccc3)[nH]n2c(=O)c1Cc1ccccc1`, which IC50 is on record?
A: The IC50 was 1.32 µM.

Q: For `c1ccc(Nc2nc(-c3cccs3)cs2)nc1`, which IC50 is on record?
A: The IC50 was 12.9 µM.

Q: How did the IC50 turn out when `CCCc1nc2ccccc2c(=O)n1NC(=O)c1c(O)c2ccccc2[nH]c1=O` was run?
A: The IC50 was 5.73 µM.

Q: `Cc1ccc(C)c2[nH]c(=O)c(CN(CC3CCCO3)S(=O)(=O)c3ccc4c(c3)OCCO4)cc12` (configuration not stated) was tested. Which IC50 did it give?
A: The IC50 was 38.6 µM.

Q: With `Cc1ccc(C(=O)N2CCN(c3cccc(Cl)c3)CC2)cc1C` as the molecule, how does the IC50 read?
A: The IC50 was 10.4 µM.

Q: Which IC50 does the source give for `CN1CCN(c2c(F)cc3c(=O)c(C(=O)O)cn4c3c2SCC4)CC1` here?
A: Its IC50 is 0.91 µM.

Q: Which IC50 does the source give for `Cc1nnc(NC(=O)c2ccc(S(=O)(=O)N(C)Cc3ccccc3)cc2)o1` here?
A: Its IC50 is 3.87 µM.

Q: With `CCCn1c2ccccc2c2nc3ccccc3nc21` as the molecule, how does the IC50 read?
A: The IC50 was 73.4 µM.

Q: `O=C(CCNc1cc(Cl)cc(Cl)c1)c1ccco1` was tested. Which IC50 did it give?
A: The IC50 was 30.9 µM.

Q: For `O=C(Nc1cccc(Br)c1)c1cc2ccccc2o1`, which IC50 is on record?
A: Its IC50 is 0.98 µM.

Q: How did the IC50 turn out when `O=C(Nc1ccc(C(F)(F)F)cc1)C1CCCN1S(=O)(=O)c1cccc2cccnc12` (configuration not stated) was run?
A: The IC50 was 22.6 µM.

Q: How did the IC50 turn out when `O=C(NCC1CCCO1)c1sc(=S)n2c1[nH]c(=O)c1ccc(C(=O)N3CCCCC3)cc12` (configuration not stated) was run?
A: The IC50 was 16.4 µM.

Q: For `O=C1CCCc2nc3nc4ccccc4n3cc21`, which IC50 is on record?
A: Its IC50 is 17 µM.

Q: How did the IC50 turn out when `Cc1ccc(Nc2cc(C)nn2-c2nc(C)cc(=O)[nH]2)cc1` was run?
A: The IC50 was 0.18 µM.

Q: `Cc1ccc(Cl)cc1N1CCN(C(=O)COc2ccc(S(=O)(=O)NC(C)C)cc2)CC1` was tested. Which IC50 did it give?
A: Its IC50 is 10.6 µM.

Q: For `CCCCOc1ccccc1Cn1c(=O)oc2ccc(C)cc21`, which IC50 is on record?
A: The IC50 was 16.4 µM.

Q: `c1ccc(CC2CCN(c3nnnn3-c3ccccc3)CC2)cc1` was tested. Which IC50 did it give?
A: The IC50 was 9.95 µM.

Q: Which IC50 does the source give for `Cc1c(C(=O)OC2CCCC2C)[nH]c2c1C(=O)CCC2` (configuration not stated) here?
A: Its IC50 is 0.38 µM.

Q: Which IC50 does the source give for `Cc1noc(NS(=O)(=O)c2ccc(NC(=O)COc3ccc(Cl)cc3Cl)cc2)c1C` here?
A: The IC50 was 9.41 µM.

Q: How did the IC50 turn out when `N/C(=N/O)c1nc(N2CCCC2)nc(N(c2ccccc2)c2ccccc2)n1` was run?
A: The IC50 was 10.9 µM.

Q: How did the IC50 turn out when `CCn1nc(-c2cccs2)nc2c(=O)n(C)c(=O)nc1-2` was run?
A: Its IC50 is 1.92 µM.

Q: `CCC(Sc1nnc(-c2ccc(C)c(Cl)c2)n1CC)C(=O)Nc1nccs1` (configuration not stated) was tested. Which IC50 did it give?
A: The IC50 was 14.9 µM.

Q: Which IC50 does the source give for `N#Cc1cn(Cc2cccc(Cl)c2)c2ccccc12` here?
A: Its IC50 is 7.45 µM.

Q: How did the IC50 turn out when `OC(c1cccc(OCc2ccccc2)c1)c1nnc(-c2ccccc2)o1` (configuration not stated) was run?
A: The IC50 was 72.1 µM.

Q: With `COc1cccc2sc(Nc3nc(-c4ccccn4)cs3)nc12` as the molecule, how does the IC50 read?
A: Its IC50 is 1.79 µM.

Q: For `S=C(c1ccc(-c2ccc(Cl)c(Cl)c2)o1)N1CCOCC1`, which IC50 is on record?
A: Its IC50 is 11.2 µM.

Q: For `CCOC(=O)c1cnc(-n2nc(C)cc2C)nc1N(CC)CC`, which IC50 is on record?
A: Its IC50 is 12.3 µM.

Q: With `Clc1ccc2[nH]c3c(c2c1)CCc1cn[nH]c1-3` as the molecule, how does the IC50 read?
A: Its IC50 is 6.49 µM.

Q: How did the IC50 turn out when `CCCOC(=O)c1ccc(Oc2cn[nH]c2-c2ccc(OCC)cc2O)cc1` was run?
A: Its IC50 is 13.6 µM.

Q: Which IC50 does the source give for `CCSC(C)CC1C/C(=N/O)c2c(CC)noc2C1` (configuration not stated) here?
A: Its IC50 is 20.7 µM.

Q: Which IC50 does the source give for `N#C/C(=C\c1cccs1)Sc1nc2ccccc2s1` here?
A: The IC50 was 9.02 µM.

Q: Which IC50 does the source give for `COC(=O)c1sc(N2C(=O)C(O)=C(C(=O)c3ccc(C)o3)C2c2ccc(F)cc2)nc1C` (configuration not stated) here?
A: The IC50 was 15.6 µM.

Q: How did the IC50 turn out when `Cc1cc(OCCCC(=O)N2CCCCC2)cc(C)c1Cl` was run?
A: Its IC50 is 28.2 µM.

Q: How did the IC50 turn out when `Cc1cccc(N(C)C(=O)c2cc3cc4ccc(C)cc4nc3o2)c1` was run?
A: The IC50 was 23.9 µM.

Q: Which IC50 does the source give for `COC(=O)c1ccc(C2c3c(n[nH]c3C)C(=O)N2c2ccc(C)cc2)cc1` (configuration not stated) here?
A: Its IC50 is 4.38 µM.

Q: How did the IC50 turn out when `O=C(NCCCc1ccccc1)c1ccccc1O` was run?
A: The IC50 was 9.34 µM.

Q: `Cc1ccccc1CSc1nc2n(n1)C(c1cccs1)C1=C(CCCC1=O)N2` (configuration not stated) was tested. Which IC50 did it give?
A: The IC50 was 8.42 µM.

Q: For `O=S(=O)(Nc1cc(Cl)ccc1N1CCCCC1)c1cccs1`, which IC50 is on record?
A: Its IC50 is 12.5 µM.

Q: How did the IC50 turn out when `O=C(c1ccccc1CCc1ccccc1)N1CCN(c2ccccn2)CC1` was run?
A: Its IC50 is 8.38 µM.

Q: How did the IC50 turn out when `CCOC(=O)c1c(-c2ccccc2)oc2ccc(OC(=O)N(C)C)cc12` was run?
A: Its IC50 is 9.1 µM.
